Test results from paper PMC11789357 (Journal of Translational Medicine, 2025).
pKd: −log10 of the molar value. Blank lines part the entries; values can stand above or below the compound they belong to.

Key:
UT-7 cells [1] = conditions: ref [21], [23]; cited from earlier work
[2] = biological target: EPOR extracellular domain-IgFc construct (UniProt P19235); assay: SPR
BaF3-hEPOR cells = assay: Western blot of EPOR downstream signaling; assay type: cell-based, murine; conditions: 10 min treatment, monitored 4 days
Outline: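 They were exposed 10 min, pelleted, and resuspended in EPO-free medium. Lysates were taken at 0 min, 30 min, 1 h, 4 h and 1–4 days. Western blots on 4–20% gels were probed for p-ERK1/2 and p-STAT5.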

UT-7 cells [3] = assay: CellTiter-Glo cell proliferation / survival assay; assay type: cell-based, human; conditions: medium without EPO; matched doses 1000 ng/mL (20 nM) vs 4 U/mL, 200 ng/mL (4 nM) vs 0.8 U/mL
[4] = Single-dose PK study in healthy BALB/c mice; assay type: in vivo, mouse; conditions: SC 0.08 mg/kg single dose
Outline: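 Female BALB/c mice received a single sc injection of test compound or peptide dimer. Blood was sampled at several times over 14 days, and serum drug level was measured by MSD immunoassay. Mean concentration–time curves gave Tmax, Cmax, t1/2, AUC0-t, AUC0-∞ and MRT.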

Sequence of UniProt P19235 (P19235 25-250): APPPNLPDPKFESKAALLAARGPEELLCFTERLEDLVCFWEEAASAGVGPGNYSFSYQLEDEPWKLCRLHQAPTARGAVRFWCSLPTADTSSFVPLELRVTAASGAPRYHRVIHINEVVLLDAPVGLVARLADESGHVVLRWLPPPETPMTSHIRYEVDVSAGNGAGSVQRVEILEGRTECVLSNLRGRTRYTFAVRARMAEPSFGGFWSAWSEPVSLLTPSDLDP

Compound: rHuEPO: recombinant human erythropoietin, as cited from literature
Rate of internalization of the rHuEPO-receptor complex (UT-7 cells [1]): 3.6 per hour
Time to lysosomal degradation post-internalization (UT-7 cells [1]): 15 to 20 min

pKd [2]: 9.55
Compound: Pegmolesatide (peptide)

Compound: rHuEPO (ESPO 3000): recombinant human erythropoietin product ESPO 3000, Kyowa Kirin
Phosphorylation levels of ERK1/2 MAPK and STAT5 after withdrawal (BaF3-hEPOR cells): showed a decline
UT-7 cell proliferation under continuous treatment (UT-7 cells [3]): maintained cell proliferation over 7 consecutive days of treatment

Compound: CC(=O)NCC(=O)NCC(=O)N[C@H](C(=O)N[C@@H](Cc1ccc(O)cc1)C(=O)N[C@@H](CO)C(=O)N[C@H]1CSSC[C@@H](C(=O)N[C@@H](CCCNC(=N)N)C(=O)N2CCC[C@H]2C(=O)N[C@@H](CCC(N)=O)C(=O)N[C@@H](CCCNC(=N)N)C(=O)NCC(=O)NCCC(=O)N[C@@H](CCCCNC(=O)CN(CC(=O)NCCCC[C@H](NC(=O)CCNC(=O)CNC(=O)[C@H](CCCNC(=N)N)NC(=O)[C@H](CCC(N)=O)NC(=O)[C@@H]2CCCN2C(=O)[C@H](CCCNC(=N)N)NC(=O)[C@@H]2CSSC[C@H](NC(=O)[C@H](CO)NC(=O)[C@H](Cc3ccc(O)cc3)NC(=O)[C@@H](NC(=O)CNC(=O)CNC(C)=O)[C@@H](C)O)C(=O)N[C@@H](Cc3c[nH]cn3)C(=O)N[C@@H](Cc3ccccc3)C(=O)NCC(=O)N[C@@H](C)C(=O)N[C@@H](CC(C)C)C(=O)N[C@@H]([C@@H](C)O)C(=O)N[C@@H](Cc3c[nH]c4ccccc34)C(=O)N[C@@H](C(C)C)C(=O)N2)C(N)=O)C(=O)CCN)C(N)=O)NC(=O)[C@H](C(C)C)NC(=O)[C@H](Cc2c[nH]c3ccccc23)NC(=O)[C@H]([C@@H](C)O)NC(=O)[C@H](CC(C)C)NC(=O)[C@H](C)NC(=O)CNC(=O)[C@H](Cc2ccccc2)NC(=O)[C@H](Cc2c[nH]cn2)NC1=O)[C@@H](C)O [Peptide dimer]
Phosphorylation levels of ERK1/2 MAPK and STAT5 after withdrawal (BaF3-hEPOR cells): showed a decline
Serum concentration [4]: mostly below detection limits
